Laboratory results published in ChEMBL document CHEMBL1144142, “Lyso-PAF analogues and lysophosphatidylcholines from the marine sponge Spirastrella abata as inhibitors of cholesterol biosynthesis” (J Nat Prod, 1999).
≈ marks a conversion by molar mass, not a printed value. Calls of active or inactive are those of the source. The rule behind the calls is not given here.

How the values were obtained:
Assay type in all cases: functional, cell-based
[1] = (§1) Inhibition of cholesterol biosynthesis in human chang liver cells assessed as conversion of lanosterol into cholesterol
Summary of the method: (§2)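 Chang liver cells (ATCC CCL 13) seeded at 5×10^4 per 15-mm dish in MEM + 10% FBS; on day 2 washed, held 4 h in serum-free Hepatozyme-SFM, pretreated 2 h with compound, then labeled acetate (2.5 μCi/well) for 2 h. Cells lysed in 0.1 N NaOH, saponified (6% KOH/MeOH), nonsaponifiable lipids extracted in n-hexane, separated by TLC (C6H6-Me2CO 19:1), radioactive spots quantified by phosphor imaging.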

chang liver [2] = test: as §1; summary of the method: as §2
chang liver [3] = test: Inhibition of cholesterol biosynthesis in human chang liver cells assessed as suppression of lanosterol; summary of the method: as §2
chang liver [4] = test: Inhibition of cholesterol biosynthesis in human chang liver cells assessed as suppression of cholesterol level; summary of the method: as §2

Structure (SMILES) | IC50 [1] [µg/mL] | Activity (chang liver [2]) | Activity (chang liver [3]) | Activity (chang liver [4])
CCCCCCC1CC1CCCCCCCCCC(=O)OC[C@@H](O)COP(=O)([O-])OCC[N+](C)(C)C (some centres not stated) | 60 (≈ 112 µM) | Dose-dependent effect | inactive | 
CC(C)CCCCCCCCCCCCCCOC[C@@H](O)COP(=O)([O-])OCC[N+](C)(C)C | 320 (≈ 646 µM) | Dose-dependent effect |  | 
CC[C@H](C)C(=O)O[C@H]1CCC=C2C=C[C@H](C)[C@H](CC[C@@H]3C[C@@H](O)CC(=O)O3)[C@H]21 |  |  | Active | Active
CCCCCCCCCCCCCCCCOC[C@@H](O)COP(=O)([O-])OCC[N+](C)(C)C | 422 (≈ 876 µM) | Dose-dependent effect |  | 

Now from value to compound, other results behind:

IC50 [1] [µg/mL] | Structure (SMILES) | Activity (chang liver [2]) | Activity (chang liver [3]) | Activity (chang liver [4])
121 (≈ 238 µM) | CCCCCCCCCCCCC/C=C\CCCOC[C@@H](O)COP(=O)([O-])OCC[N+](C)(C)C | Dose-dependent effect |  | 
125 (≈ 246 µM) | CCCCCC/C=C\CCCCCCCCCCOC[C@@H](O)COP(=O)([O-])OCC[N+](C)(C)C | Dose-dependent effect |  | 
21 (≈ 38.2 µM) | CCCCCC/C=C\CCCCCCCCCCCC(=O)OC[C@@H](O)COP(=O)([O-])OCC[N+](C)(C)C | Dose-dependent effect |  | 
174 (≈ 343 µM) | CCCCCCCCCCCCCC/C=C\CCOC[C@@H](O)COP(=O)([O-])OCC[N+](C)(C)C | Dose-dependent effect |  | 
